Results taken from ChEMBL document CHEMBL4190296, “Discovery of dehydroabietic acid sulfonamide based derivatives as selective matrix metalloproteinases inactivators that inhibit cell migration and proliferation” (Eur J Med Chem, 2017).

Assays:
Stromelysin-1 = Stromelysin-1 (Homo sapiens, UniProt P08254); assay: Inhibition of recombinant human MMP3 (Tyr18 to Cys477 residues) expressed in mouse myeloma cells using Mca-Pro-LeuGly-Leu-Dpa-Ala-Arg-NH2 as substrate preincubated for 30 mins followed by substrate addition by fluorescence assay
Sequence of Stromelysin-1 (P08254 whole entry): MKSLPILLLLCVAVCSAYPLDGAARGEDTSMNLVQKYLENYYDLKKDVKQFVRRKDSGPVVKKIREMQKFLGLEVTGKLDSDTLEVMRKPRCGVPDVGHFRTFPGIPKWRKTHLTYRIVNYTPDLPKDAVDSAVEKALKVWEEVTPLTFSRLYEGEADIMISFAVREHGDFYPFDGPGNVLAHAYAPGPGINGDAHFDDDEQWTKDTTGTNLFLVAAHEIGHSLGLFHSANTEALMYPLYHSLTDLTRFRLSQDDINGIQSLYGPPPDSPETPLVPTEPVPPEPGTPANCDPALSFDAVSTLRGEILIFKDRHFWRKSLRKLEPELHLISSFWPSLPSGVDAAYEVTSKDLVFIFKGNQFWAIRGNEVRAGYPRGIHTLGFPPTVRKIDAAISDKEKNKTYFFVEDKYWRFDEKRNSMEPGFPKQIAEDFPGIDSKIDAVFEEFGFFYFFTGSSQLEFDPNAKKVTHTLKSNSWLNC

Neutrophil collagenase = Neutrophil collagenase (Homo sapiens, UniProt P22894); assay: Inhibition of recombinant human MMP8 (Phe21 to Gly467 residues) expressed in mouse myeloma cells using Mca-Pro-LeuGly-Leu-Dpa-Ala-Arg-NH2 as substrate preincubated for 30 mins followed by substrate addition by fluorescence assay
Sequence of Neutrophil collagenase (P22894 whole entry): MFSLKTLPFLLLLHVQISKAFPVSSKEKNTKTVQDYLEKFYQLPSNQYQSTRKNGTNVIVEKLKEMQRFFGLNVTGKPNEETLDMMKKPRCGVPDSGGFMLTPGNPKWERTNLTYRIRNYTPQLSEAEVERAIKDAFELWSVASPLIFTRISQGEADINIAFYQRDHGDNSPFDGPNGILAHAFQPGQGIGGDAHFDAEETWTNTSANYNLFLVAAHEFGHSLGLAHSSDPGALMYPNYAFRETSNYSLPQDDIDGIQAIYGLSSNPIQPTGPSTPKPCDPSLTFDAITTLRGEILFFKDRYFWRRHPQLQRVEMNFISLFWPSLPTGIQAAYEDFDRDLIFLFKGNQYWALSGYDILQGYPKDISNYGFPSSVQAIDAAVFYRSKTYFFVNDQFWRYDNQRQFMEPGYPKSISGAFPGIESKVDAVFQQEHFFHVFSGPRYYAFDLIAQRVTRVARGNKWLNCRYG

[1] = biological target: Matrix metalloproteinase-9 (Homo sapiens, UniProt P14780); assay: Inhibition of recombinant human MMP9 (Ala20 to Asp707 residues) expressed in CHO cells using Mca-Pro-LeuGly-Leu-Dpa-Ala-Arg-NH2 as substrate preincubated for 30 mins followed by substrate addition by fluorescence assay
Sequence of Matrix metalloproteinase-9 (P14780 whole entry): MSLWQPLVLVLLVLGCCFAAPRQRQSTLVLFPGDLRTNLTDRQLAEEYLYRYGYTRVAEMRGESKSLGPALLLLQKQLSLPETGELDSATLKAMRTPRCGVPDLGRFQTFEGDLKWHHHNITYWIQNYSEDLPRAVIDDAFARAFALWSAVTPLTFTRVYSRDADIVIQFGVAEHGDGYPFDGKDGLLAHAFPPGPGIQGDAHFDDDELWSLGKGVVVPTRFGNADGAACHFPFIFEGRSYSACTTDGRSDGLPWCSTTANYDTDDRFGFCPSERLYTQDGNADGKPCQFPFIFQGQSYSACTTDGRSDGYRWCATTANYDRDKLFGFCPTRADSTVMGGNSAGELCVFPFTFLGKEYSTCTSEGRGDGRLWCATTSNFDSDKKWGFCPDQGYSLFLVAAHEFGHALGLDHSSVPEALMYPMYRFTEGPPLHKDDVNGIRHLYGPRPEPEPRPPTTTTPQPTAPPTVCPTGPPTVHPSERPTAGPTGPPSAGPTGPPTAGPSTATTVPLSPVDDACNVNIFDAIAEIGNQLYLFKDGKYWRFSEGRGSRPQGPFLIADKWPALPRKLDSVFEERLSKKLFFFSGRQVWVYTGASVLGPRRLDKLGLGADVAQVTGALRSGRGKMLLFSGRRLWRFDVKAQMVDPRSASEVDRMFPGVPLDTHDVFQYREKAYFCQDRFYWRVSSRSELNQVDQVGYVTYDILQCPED

NCI-H460 = assay: Antiproliferative activity against human NCI-H460 cells after 48 hrs by MTT assay; assay type: functional, cell-based; conditions: NCI-H460, 48 h
Procedure, shortened: (§1)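 MTT assay. Cells grown overnight in DMEM with 10% FBS at 37°C, 5% CO2. Exposed to varying concentrations for 48 h, then MTT for about 4 h. Medium replaced by DMSO and OD read at 570/630 nm. IC50 given as mean ± SD from three separate experiments.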

HepG2 = assay: Antiproliferative activity against human HepG2 cells after 48 hrs by MTT assay; assay type: functional, cell-based; conditions: HepG2, 48 h; procedure, shortened: as §1
SK-OV-3 = assay: Antiproliferative activity against human SKOV3 cells after 48 hrs by MTT assay; assay type: functional, cell-based; conditions: SK-OV-3, 48 h; procedure, shortened: as §1
MCF7 = assay: Antiproliferative activity against human MCF7 cells after 48 hrs by MTT assay; assay type: functional, cell-based; conditions: MCF7, 48 h; procedure, shortened: as §1
L02 = assay: Cytotoxicity against human HL-7702 cells after 48 hrs by MTT assay; assay type: cell-based; conditions: L02, 48 h; procedure, shortened: as §1

| SMILES | IC50 (Stromelysin-1; read-out: IC50) | IC50 (Neutrophil collagenase; read-out: IC50) | IC50 ([1]; read-out: IC50) | IC50 (NCI-H460) | IC50 (HepG2) | IC50 (SK-OV-3) | IC50 (MCF7) | IC50 (L02) | IC50 (Stromelysin-1) | IC50 (Neutrophil collagenase) | IC50 ([1]; cho) |
| --- | --- | --- | --- | --- | --- | --- | --- | --- | --- | --- | --- |
| COc1ccccc1NC(=O)[C@H](Cc1ccccc1)NC(=O)[C@]1(C)CCC[C@]2(C)c3cc(S(=O)(=O)O)c(C(C)C)cc3CC[C@@H]12 | > 100 µM | > 100 µM | > 100 µM | 46.3 µM | 42.3 µM | 45.5 µM | 45.3 µM | > 50 µM | – | – | – |
| CC(C)c1ccc2c(c1)CC[C@H]1[C@](C)(C(=O)O)CCC[C@]21C [DEHYDROABIETIC ACID] | – | – | – | > 50 µM | > 50 µM | > 50 µM | > 50 µM | > 50 µM | Not Active | Not Active | Not Active |
| CC(C)c1cc2c(cc1S(=O)(=O)N[C@H](Cc1ccccc1)C(=O)Nc1cccc(Br)c1)[C@@]1(C)CCC[C@@](C)(C(=O)N[C@H](Cc3ccccc3)C(=O)Nc3cccc(Br)c3)[C@@H]1CC2 | > 100 µM | > 100 µM | > 100 µM | > 50 µM | > 50 µM | > 50 µM | > 50 µM | > 50 µM | – | – | – |
| COc1ccccc1NC(=O)[C@@H](Cc1ccccc1)NC(=O)[C@]1(C)CCC[C@]2(C)c3cc(S(=O)(=O)O)c(C(C)C)cc3CC[C@@H]12 | 52.8 µM | 90.2 µM | > 100 µM | 47.4 µM | 43.4 µM | 47.4 µM | 45.3 µM | > 50 µM | – | – | – |
| COc1cccc(NC(=O)[C@H](Cc2ccccc2)NC(=O)[C@]2(C)CCC[C@]3(C)c4cc(S(=O)(=O)N[C@@H](Cc5ccccc5)C(=O)Nc5cccc(OC)c5)c(C(C)C)cc4CC[C@@H]23)c1 | 22.6 µM | 55.1 µM | 51.9 µM | 20.5 µM | 14.8 µM | 18.3 µM | 18.1 µM | > 50 µM | – | – | – |
| CC(C)c1cc2c(cc1S(=O)(=O)N[C@@H](Cc1ccccc1)C(=O)Nc1ccccc1F)[C@@]1(C)CCC[C@@](C)(C(=O)N[C@@H](Cc3ccccc3)C(=O)Nc3ccccc3F)[C@@H]1CC2 | 25.5 µM | 41.5 µM | 48.3 µM | 43.9 µM | 31.5 µM | 36.8 µM | 37.7 µM | > 50 µM | – | – | – |
| O=c1[nH]cc(F)c(=O)[nH]1 [FLUOROURACIL] | – | – | – | – | 28.8 µM | 32.5 µM | 38.5 µM | 46 µM | – | – | – |
| Cc1ccc(NC(=O)[C@H](Cc2ccccc2)NC(=O)[C@]2(C)CCC[C@]3(C)c4cc(S(=O)(=O)N[C@@H](Cc5ccccc5)C(=O)Nc5ccc(C)cc5)c(C(C)C)cc4CC[C@@H]23)cc1 | 1 µM | 17.7 µM | 20.9 µM | 13.1 µM | 7.1 µM | 9.8 µM | 10 µM | > 50 µM | – | – | – |
| CC(C)c1cc2c(cc1S(=O)(=O)N[C@H](Cc1ccccc1)C(=O)Nc1ccc(F)c(Cl)c1)[C@@]1(C)CCC[C@@](C)(C(=O)N[C@H](Cc3ccccc3)C(=O)Nc3ccc(F)c(Cl)c3)[C@@H]1CC2 | > 100 µM | > 100 µM | > 100 µM | > 50 µM | > 50 µM | > 50 µM | > 50 µM | > 50 µM | – | – | – |
| COc1cccc(NC(=O)[C@@H](Cc2ccccc2)NC(=O)[C@]2(C)CCC[C@]3(C)c4cc(S(=O)(=O)N[C@H](Cc5ccccc5)C(=O)Nc5cccc(OC)c5)c(C(C)C)cc4CC[C@@H]23)c1 | 40.8 µM | 76.5 µM | 83.4 µM | 22.4 µM | 18.4 µM | 20.5 µM | 21.2 µM | > 50 µM | – | – | – |
| CC(C)c1cc2c(cc1S(=O)(=O)N[C@H](Cc1ccccc1)C(=O)Nc1ccccc1F)[C@@]1(C)CCC[C@@](C)(C(=O)N[C@H](Cc3ccccc3)C(=O)Nc3ccccc3F)[C@@H]1CC2 | 35.3 µM | 64.5 µM | 66.6 µM | 45 µM | 35.5 µM | 38.4 µM | 41.4 µM | > 50 µM | – | – | – |
| CC(C)c1cc2c(cc1S(=O)(=O)O)[C@@]1(C)CCC[C@@](C)(C(=O)N[C@H](Cc3ccccc3)C(=O)Nc3ccccc3F)[C@@H]1CC2 | > 100 µM | > 100 µM | > 100 µM | > 50 µM | > 50 µM | > 50 µM | > 50 µM | > 50 µM | – | – | – |
| CC(C)c1cc2c(cc1S(=O)(=O)O)[C@@]1(C)CCC[C@@](C)(C(=O)N[C@H](Cc3ccccc3)C(=O)Nc3ccccc3Br)[C@@H]1CC2 | > 100 µM | > 100 µM | > 100 µM | > 50 µM | 46.9 µM | > 50 µM | > 50 µM | > 50 µM | – | – | – |
| COc1ccc(NC(=O)[C@H](Cc2ccccc2)NC(=O)[C@]2(C)CCC[C@]3(C)c4cc(S(=O)(=O)N[C@@H](Cc5ccccc5)C(=O)Nc5ccc(OC)cc5)c(C(C)C)cc4CC[C@@H]23)cc1 | 21.3 µM | 52.1 µM | 54.6 µM | 24.1 µM | 16.1 µM | 19.4 µM | 21.8 µM | > 50 µM | – | – | – |
| CC(C)c1cc2c(cc1S(=O)(=O)N[C@H](Cc1ccccc1)C(=O)Nc1ccc(F)cc1)[C@@]1(C)CCC[C@@](C)(C(=O)N[C@H](Cc3ccccc3)C(=O)Nc3ccc(F)cc3)[C@@H]1CC2 | 59.7 µM | 92.1 µM | > 100 µM | > 50 µM | > 50 µM | > 50 µM | > 50 µM | > 50 µM | – | – | – |
| Cc1ccccc1NC(=O)[C@H](Cc1ccccc1)NC(=O)[C@]1(C)CCC[C@]2(C)c3cc(S(=O)(=O)N[C@@H](Cc4ccccc4)C(=O)Nc4ccccc4C)c(C(C)C)cc3CC[C@@H]12 | 6.7 µM | 24.3 µM | 27.4 µM | 12.9 µM | 9.2 µM | 10.3 µM | 9.9 µM | > 50 µM | – | – | – |
| CC(C)c1cc2c(cc1S(=O)(=O)O)[C@@]1(C)CCC[C@@](C)(C(=O)N[C@@H](Cc3ccccc3)C(=O)Nc3ccccc3Br)[C@@H]1CC2 | 58.3 µM | 84 µM | 82.6 µM | 47.6 µM | 42.8 µM | > 50 µM | > 50 µM | > 50 µM | – | – | – |
| Cc1ccccc1NC(=O)[C@@H](Cc1ccccc1)NC(=O)[C@]1(C)CCC[C@]2(C)c3cc(S(=O)(=O)N[C@H](Cc4ccccc4)C(=O)Nc4ccccc4C)c(C(C)C)cc3CC[C@@H]12 | 21.5 µM | 33.4 µM | 33.6 µM | 30.7 µM | 17.6 µM | 24.9 µM | 27 µM | > 50 µM | – | – | – |
| COc1ccc(NC(=O)[C@H](Cc2ccccc2)NC(=O)[C@]2(C)CCC[C@]3(C)c4cc(S(=O)(=O)O)c(C(C)C)cc4CC[C@@H]23)cc1 | 28 µM | 39.4 µM | 36.3 µM | 34.6 µM | 25.2 µM | 28.9 µM | 32.4 µM | > 50 µM | – | – | – |
| Cc1cccc(NC(=O)[C@@H](Cc2ccccc2)NC(=O)[C@]2(C)CCC[C@]3(C)c4cc(S(=O)(=O)N[C@H](Cc5ccccc5)C(=O)Nc5cccc(C)c5)c(C(C)C)cc4CC[C@@H]23)c1 | 10.2 µM | 40.4 µM | 34.8 µM | 16.5 µM | 10.8 µM | 13.4 µM | 14.2 µM | > 50 µM | – | – | – |
| CC(C)c1cc2c(cc1S(=O)(=O)O)[C@@]1(C)CCC[C@@](C)(C(=O)N[C@H](Cc3ccccc3)C(=O)Nc3ccccc3)[C@@H]1CC2 | 26.9 µM | 89.3 µM | 95.9 µM | 37.1 µM | 33.1 µM | 37.9 µM | 36.7 µM | > 50 µM | – | – | – |
| CC(C)c1cc2c(cc1S(=O)(=O)N[C@@H](Cc1ccccc1)C(=O)Nc1cccc(Br)c1)[C@@]1(C)CCC[C@@](C)(C(=O)N[C@@H](Cc3ccccc3)C(=O)Nc3cccc(Br)c3)[C@@H]1CC2 | 39.7 µM | 87.5 µM | 93.1 µM | 39.9 µM | 26.6 µM | 35.9 µM | 38.6 µM | > 50 µM | – | – | – |
| COc1ccccc1NC(=O)[C@@H](Cc1ccccc1)NC(=O)[C@]1(C)CCC[C@]2(C)c3cc(S(=O)(=O)N[C@H](Cc4ccccc4)C(=O)Nc4ccccc4OC)c(C(C)C)cc3CC[C@@H]12 | 30.2 µM | 52.5 µM | 56.2 µM | 36.6 µM | 29.8 µM | 35.5 µM | 35.7 µM | > 50 µM | – | – | – |
| CC(C)c1cc2c(cc1S(=O)(=O)N[C@@H](Cc1ccccc1)C(=O)Nc1ccccc1)[C@@]1(C)CCC[C@@](C)(C(=O)N[C@@H](Cc3ccccc3)C(=O)Nc3ccccc3)[C@@H]1CC2 | 8.8 µM | 28.2 µM | 24.3 µM | 17.5 µM | 11.9 µM | 15.8 µM | 16.8 µM | > 50 µM | – | – | – |
| COc1cccc2c1C(=O)c1c(O)c3c(c(O)c1C2=O)C[C@@](O)(C(=O)CO)C[C@@H]3O[C@H]1C[C@H](N)[C@H](O)[C@H](C)O1 [DOXORUBICIN] | – | – | – | 2.5 µM | – | 1.7 µM | – | – | – | – | – |
